From ChEMBL document CHEMBL5107946, “SF5- and SCF3-substituted tetrahydroquinoline compounds as potent bactericidal agents against multidrug-resistant persister Gram-positive bacteria” (RSC Med Chem, 2021)
Values after ≈ are worked out from the molar mass of the structure shown. Active and inactive are the calls of the source.

Assays:
Staphylococcus aureus [1] = assay: Antibacterial activity against methicillin-resistant Staphylococcus aureus USA300 (ARLG 1570) assessed as bacterial growth inhibition incubated for 18 to 20 hrs by CLSI based broth microdilution assay; format: functional; conditions: time 18-20 hrs
Summary of the method: (§1)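 CLSI broth microdilution; compounds and control antibiotics made up at 10 mg mL−1 in DMSO (stock), serially diluted 1:2 across the plate. Inoculum adjusted to 0.5 McFarland, then diluted 1:100 into wells. Plates incubated static at 37 °C for 18–20 h before MIC read.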

Staphylococcus aureus [2] = assay: Antibacterial activity against methicillin-resistant Staphylococcus aureus USA300 (ARLG 1567) assessed as bacterial growth inhibition incubated for 18 to 20 hrs by CLSI based broth microdilution assay; format: functional; conditions: time 18-20 hrs; summary of the method: as §1
Staphylococcus aureus [3] = assay: Antibacterial activity against methicillin-resistant Staphylococcus aureus ST239 (ARLG 1644) assessed as bacterial growth inhibition incubated for 18 to 20 hrs by CLSI based broth microdilution assay; format: functional; conditions: time 18-20 hrs; summary of the method: as §1
Staphylococcus aureus [4] = assay: Antibacterial activity against methicillin-resistant Staphylococcus aureus ATCC 33592 assessed as bacterial growth inhibition incubated for 18 to 20 hrs by CLSI based broth microdilution assay; format: functional; conditions: time 18-20 hrs; summary of the method: as §1
Enterococcus faecalis [5] = assay: Bactericidal activity against Enterococcus faecalis ATCC 29212 assessed as reduction in colony forming unit incubated for 20 hrs; format: functional
Summary of the method: (§2)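 Follows the broth microdilution MIC plate. 4 μL taken from each well without growth, spotted in duplicate on tryptic soy agar and incubated static at 37 °C for 20 h. MBC taken as the concentration giving 99.9% reduction in CFU.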

Staphylococcus aureus [6] = assay: Antibacterial activity against methicillin-resistant Staphylococcus aureus ST1312 (ARLG 1649) assessed as bacterial growth inhibition incubated for 18 to 20 hrs by CLSI based broth microdilution assay; format: functional; conditions: time 18-20 hrs; summary of the method: as §1
Staphylococcus aureus [7] = assay: Antibacterial activity against methicillin-resistant Staphylococcus aureus ATCC 33592 assessed as fold increase in MIC incubated for 30 days by resistance development based broth microdilution assay; format: functional; conditions: time 30 day
Summary of the method: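 Multi-step resistance selection over 30 days. MIC determined first. Each day, 5 μL from the turbid well just below the MIC was diluted 1:1000 in CA-MHB and used as inoculum for the next broth microdilution MIC. Resistance defined as a rise of more than four-fold over the starting MIC.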

Staphylococcus aureus [8] = assay: Antibacterial activity against Staphylococcus aureus ATCC 25923 assessed as bacterial growth inhibition incubated for 18 to 20 hrs by CLSI based broth microdilution assay; format: functional; conditions: time 18-20 hrs; summary of the method: as §1
Enterococcus faecalis [9] = assay: Bactericidal activity against vancomycin-resistant Enterococcus faecalis ATCC 51575 assessed as reduction in colony forming unit incubated for 20 hrs; format: functional; summary of the method: as §2
Enterococcus faecalis [10] = assay: Antibacterial activity against Enterococcus faecalis ATCC 29212 assessed as bacterial growth inhibition incubated for 18 to 20 hrs by CLSI based broth microdilution assay; format: functional; conditions: time 18-20 hrs; summary of the method: as §1
Staphylococcus aureus [11] = assay: Antibacterial activity against methicillin-resistant Staphylococcus aureus USA300 assessed as bacterial growth inhibition incubated for 18 to 20 hrs by CLSI based broth microdilution assay; format: functional; conditions: time 18-20 hrs; summary of the method: as §1
Staphylococcus aureus [12] = assay: Antibacterial activity against methicillin-resistant Staphylococcus aureus ST239 (ARLG 1663) assessed as bacterial growth inhibition incubated for 18 to 20 hrs by CLSI based broth microdilution assay; format: functional; conditions: time 18-20 hrs; summary of the method: as §1
Staphylococcus aureus [13] = assay: Antibacterial activity against Staphylococcus aureus ATCC 25923 assessed as bacterial growth inhibition at 16 ug/ml incubated for 18 to 20 hrs by CLSI based broth microdilution assay; format: functional, organism-based; conditions: dose 16.0 µg/ml, time 18-20 hrs
Summary of the method: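 Single-concentration screen at 16 μg mL−1 final. Overnight TSB culture was diluted 1:1000 in cation-adjusted MHB and grown to early exponential phase. 1 mL of culture was added to compound in glass tubes and incubated overnight at 37 °C. OD600 was read and normalized to the DMSO control after subtracting medium-only OD.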

Staphylococcus aureus [14] = assay: Bactericidal activity against methicillin-resistant Staphylococcus aureus ATCC 33592 assessed as reduction in colony forming unit at 1 x MIC incubated for 18 to 24 hrs by Time-kill analysis; format: functional, organism-based; conditions: time 18-24 hrs
Summary of the method: (§3)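 Log-phase time-kill. Overnight TSB culture diluted 1:1000 and grown to OD600 0.6, then diluted 1 in 10 in TSB (about 2.92 × 10^6 CFU per mL). Exposed at 1× or 4× MIC in triplicate at 37 °C. Samples taken at 0, 2, 4, 8, 12 and 24 h, serially diluted in PBS, plated on TSA in duplicate and counted after 18–20 h.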

Cell membrane = assay: Induction of cell membrane permeability in Staphylococcus aureus ATCC 25923 at 2 to 10 ug/ml by DiOC2 dye based flow cytometry assay; conditions: dose 2-10 µg/ml
Summary of the method: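 Exponential-phase cells (OD600 0.2–0.3) treated at 2 or 10 μg mL−1; bithionol 4 μg mL−1 as positive control. Washed twice in PBS and resuspended in buffer. To-PRO 3 iodide (red) and DiOC2 (green) added and cells analysed at once by flow cytometry. Permeabilization read as the red/green ratio.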

Listeria monocytogenes [15] = assay: Antibacterial activity against Listeria monocytogenes ATCC 19115 assessed as bacterial growth inhibition incubated for 18 to 20 hrs by CLSI based broth microdilution assay; format: functional; conditions: time 18-20 hrs
Summary of the method: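 MIC by CLSI broth microdilution. Compounds were made as 10 mg mL−1 DMSO stocks and serially diluted 1:2. Inoculum was set to 0.5 McFarland and diluted 1:100 into the wells. Plates were incubated static at 37 °C for 18–20 h before reading the MIC.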

Enterococcus faecium = assay: Antibacterial activity against vancomycin-resistant Enterococcus faecium ATCC 700221 assessed as bacterial growth inhibition incubated for 18 to 20 hrs by CLSI based broth microdilution assay
Staphylococcus aureus [16] = assay: Antibacterial activity against methicillin-resistant Staphylococcus aureus USA300 (ARLG 1561) assessed as bacterial growth inhibition incubated for 18 to 20 hrs by CLSI based broth microdilution assay; format: functional; conditions: time 18-20 hrs; summary of the method: as §1
Staphylococcus aureus [17] = assay: Antibacterial activity against methicillin-resistant Staphylococcus aureus USA300 (ARLG 1568) assessed as bacterial growth inhibition incubated for 18 to 20 hrs by CLSI based broth microdilution assay; format: functional; conditions: time 18-20 hrs; summary of the method: as §1
Staphylococcus aureus [18] = assay: Bactericidal activity against Staphylococcus aureus ATCC 25923 assessed as reduction in colony forming unit incubated for 20 hrs; format: functional; summary of the method: as §2
Staphylococcus aureus [19] = assay: Bactericidal activity against methicillin-resistant Staphylococcus aureus ATCC 33592 assessed as reduction in colony forming unit at 4 x MIC incubated for 18 to 24 hrs by Time-kill analysis; format: functional, organism-based; conditions: time 18-24 hrs; summary of the method: as §3
Staphylococcus aureus [20] = assay: Bactericidal activity against methicillin-resistant Staphylococcus aureus ATCC 33592 assessed as reduction in colony forming unit incubated for 20 hrs; format: functional; summary of the method: as §2
Staphylococcus aureus [21] = assay: Antibacterial activity against methicillin-resistant Staphylococcus aureus ST239 (ARLG 1665) assessed as bacterial growth inhibition incubated for 18 to 20 hrs by CLSI based broth microdilution assay; format: functional; conditions: time 18-20 hrs; summary of the method: as §1
Staphylococcus aureus [22] = assay: Antibacterial activity against methicillin-resistant Staphylococcus aureus USA300 (ARLG 1569) assessed as bacterial growth inhibition incubated for 18 to 20 hrs by CLSI based broth microdilution assay; format: functional; conditions: time 18-20 hrs; summary of the method: as §1
Listeria monocytogenes [23] = assay: Bactericidal activity against Listeria monocytogenes ATCC 19115 assessed as reduction in colony forming unit incubated for 20 hrs; format: functional
Summary of the method: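 MBC: after the MIC assay, 4 μL from wells with no growth were spotted in duplicate on TSA. Plates were incubated static at 37 °C for 20 h. MBC was taken as a 99.9% reduction in CFU.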

FC(F)(F)c1n[nH]cc1[C@@H]1Nc2ccc(S(F)(F)(F)(F)F)cc2[C@H]2[C@@H]3CC[C@@H](C3)[C@H]21
MIC (Staphylococcus aureus [1]): 2 µg/mL (≈ 4.35 µM) | MIC (Staphylococcus aureus [2]): 2 µg/mL (≈ 4.35 µM) | MIC (Staphylococcus aureus [3]): 2 µg/mL (≈ 4.35 µM) | MIC (Staphylococcus aureus [4]): 2 µg/mL (≈ 4.35 µM) | MBC (Enterococcus faecalis [5]): 8 µg/mL (≈ 17.4 µM) | MIC (Staphylococcus aureus [6]): 2 µg/mL (≈ 4.35 µM) | fold change (FC) (Staphylococcus aureus [7]): 1 | MIC (Staphylococcus aureus [8]): 2 µg/mL (≈ 4.35 µM) | MBC (Enterococcus faecalis [9]): 8 µg/mL (≈ 17.4 µM) | MIC (Enterococcus faecalis [10]): 4 µg/mL (≈ 8.71 µM) | MIC (Staphylococcus aureus [11]): 4 µg/mL (≈ 8.71 µM) | MIC (Staphylococcus aureus [12]): 1 µg/mL (≈ 2.18 µM) | Activity (Staphylococcus aureus [13]): Active | Activity (Staphylococcus aureus [14]): Active | Activity (Cell membrane): Active | MIC (Listeria monocytogenes [15]): 2 µg/mL (≈ 4.35 µM) | MIC (Enterococcus faecium): 2 µg/mL (≈ 4.35 µM) | MIC (Staphylococcus aureus [16]): 2 µg/mL (≈ 4.35 µM) | MIC (Staphylococcus aureus [17]): 2 µg/mL (≈ 4.35 µM) | MBC (Staphylococcus aureus [18]): 8 µg/mL (≈ 17.4 µM) | Activity (Staphylococcus aureus [19]): Active | MBC (Staphylococcus aureus [20]): 4 µg/mL (≈ 8.71 µM) | MIC (Staphylococcus aureus [21]): 2 µg/mL (≈ 4.35 µM) | MIC (Staphylococcus aureus [22]): 2 µg/mL (≈ 4.35 µM) | MBC (Listeria monocytogenes [23]): 4 µg/mL (≈ 8.71 µM)
